# Measurements: ChEMBL document CHEMBL4433237, “6,6'-Dihydroxythiobinupharidine as a poison of human type II topoisomerases” (Bioorg Med Chem Lett, 2019)
# The source made the active and inactive calls. No cut-off for these calls is given here.
# Experiments:
# [1] = biological target: DNA topoisomerase 2-alpha (Homo sapiens) (UniProt P11388); assay: (§1) Inhibition of recombinant human topoisomerase-2alpha expressed in Saccharomyces cerevisiae assessed as increase in double-stranded DNA cleavage at 0 to 1000 uM using supercoiled pBR322 DNA as substrate incubated for 6 mins measured after 30 mins by ethidium bromide staining based agarose gel electrophoresis method relative to control
# Outline: (§2)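 Human topoisomerase IIα or IIβ with negatively supercoiled plasmid. Cleavage trapped with SDS. Supercoiled, nicked and linear forms resolved on ethidium bromide-stained agarose gels. Cleavage normalized to linear standards set to 100%. Three independent experiments.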
# [2] = biological target: DNA topoisomerase 2-beta (Homo sapiens) (UniProt Q02880); assay: as §1, with “topoisomerase-2beta” for “topoisomerase-2alpha”; outline: as §2
# DNA = assay: Induction of DNA cleavage in supercoiled pBR322 DNA at 500 uM incubated for 6 mins measured after 30 mins by ethidium bromide staining based agarose gel electrophoresis method relative to control; assay type: nucleic-acid assay; details: Escherichia coli
# Outline: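 Control with enzyme omitted: 500 μM compound incubated with plasmid DNA alone under DNA cleavage assay conditions. Products resolved on ethidium bromide-stained agarose gel. Two independent experiments.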
# [3] = biological target: DNA topoisomerase 2-alpha (Homo sapiens) (UniProt P11388); assay: as §1, with “cleavage at 500 uM using” for “cleavage at 0 to 1000 uM using”, “30 mins in presence of EDTA by ethidium” for “30 mins by ethidium”
# Outline: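 Human topoisomerase IIα, plasmid DNA and 500 μM compound. After reaction, mixtures treated with 25 mM EDTA before SDS to remove active-site Mg2+, versus reactions stopped with SDS before EDTA. Cleavage read on ethidium bromide-stained agarose gel. Two independent experiments.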
# [4] = biological target: DNA topoisomerase 2-alpha (Homo sapiens) (UniProt P11388); assay: Poison activity at recombinant human topoisomerase-2alpha expressed in Saccharomyces cerevisiae assessed as stabilization of DNA-enzyme cleavage complex at 500 uM using supercoiled pBR322 DNA as substrate incubated for 10 mins and measured after 0 to 240 mins by ethidium bromide staining based agarose gel electrophoresis method
# [5] = biological target: DNA topoisomerase 2-alpha (Homo sapiens) (UniProt P11388); assay: Poison activity at recombinant human topoisomerase-2alpha expressed in Saccharomyces cerevisiae assessed as rate of DNA ligation time at 0 to 500 uM incubated for 6 mins by agarose gel electrophoresis method (reference value: 12.5 sec)
# [6] = biological target: DNA topoisomerase 2-alpha (Homo sapiens) (UniProt P11388); assay: (§3) Covalent poison activity at recombinant human topoisomerase-2alpha expressed in Saccharomyces cerevisiae assessed as decrease in pBR322 DNA cleavage up to 1000 uM using supercoiled pBR322 DNA as substrate incubated for 6 mins and measured after 30 mins in presence of dithiothreitol by ethidium bromide staining based agarose gel electrophoresis method relative to control
# [7] = biological target: DNA topoisomerase 2-alpha (Homo sapiens) (UniProt P11388); assay: as §3, with “glutathione” for “dithiothreitol”
# [8] = biological target: DNA topoisomerase 2-alpha (Homo sapiens) (UniProt P11388); assay: as §3, with “ascorbic acid” for “dithiothreitol”
# [9] = biological target: DNA topoisomerase 2-alpha (Homo sapiens) (UniProt P11388); assay: (§4) Poison activity at recombinant human topoisomerase-2alpha expressed in Saccharomyces cerevisiae assessed as increase in double-stranded DNA cleavage at 500 uM using supercoiled pBR322 DNA as substrate preincubated for 120 sec followed by substrate addition incubated for 6 mins and measured after 30 mins by ethidium bromide staining based agarose gel electrophoresis method relative to control
# Outline: (§5)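 500 μM compound preincubated with topoisomerase IIα for varying times before DNA addition. Double-stranded breaks measured and expressed relative to the zero-time level set to 1.0. Three independent experiments.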
# Homo sapiens [10] = species on record: Homo sapiens; assay: (§6) Covalent poison activity at recombinant human topoisomerase-2alpha N- and C-terminal domain deletion mutant assessed as increase in pBR322 DNA cleavage at 0 to 1000 uM using supercoiled pBR322 DNA as substrate incubated for 6 mins and measured after 30 mins by ethidium bromide staining based agarose gel electrophoresis method relative to control
# Outline: (§7)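 Plasmid cleavage with topoisomerase IIα truncations: C-terminal deletion construct keeping the N-terminal portion or catalytic core, residues 431–1193, lacking both N- and C-terminal domains. Compound at 0–1000 μM. Cleavage complexes trapped with SDS. Negatively supercoiled, nicked and linear forms resolved on ethidium bromide-stained agarose gels. Cleavage normalized to linear standards set to 100%.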
# Homo sapiens [11] = species on record: Homo sapiens; assay: as §6, with “human N-terminal” for “human”, “topoisomerase-2alpha” for “topoisomerase-2alpha N- and”, “mutant expressed in Saccharomyces cerevisiae” for “mutant”; outline: as §7
# [12] = biological target: DNA topoisomerase 2-alpha (Homo sapiens) (UniProt P11388); assay: as §4, with “assessed as enzyme inactivation time by measuring increase in” for “assessed as increase in”; outline: as §5
# Homo sapiens [13] = species on record: Homo sapiens; assay: as §6, with “50” for “0 to 1000”
# Outline: (§8)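 Enzyme is a human topoisomerase IIα catalytic core (residues 431–1193) lacking the N- and C-terminal domains. Negatively supercoiled plasmid is the substrate. Double-stranded breaks are read as linear plasmid on ethidium bromide-stained agarose gels and compared with a linear standard. Values are means ± SD of three independent experiments.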
# Homo sapiens [14] = species on record: Homo sapiens; assay: as §6, with “100” for “0 to 1000”; outline: as §8
# Chain of DNA topoisomerase 2-alpha (Homo sapiens) (P11388 whole entry): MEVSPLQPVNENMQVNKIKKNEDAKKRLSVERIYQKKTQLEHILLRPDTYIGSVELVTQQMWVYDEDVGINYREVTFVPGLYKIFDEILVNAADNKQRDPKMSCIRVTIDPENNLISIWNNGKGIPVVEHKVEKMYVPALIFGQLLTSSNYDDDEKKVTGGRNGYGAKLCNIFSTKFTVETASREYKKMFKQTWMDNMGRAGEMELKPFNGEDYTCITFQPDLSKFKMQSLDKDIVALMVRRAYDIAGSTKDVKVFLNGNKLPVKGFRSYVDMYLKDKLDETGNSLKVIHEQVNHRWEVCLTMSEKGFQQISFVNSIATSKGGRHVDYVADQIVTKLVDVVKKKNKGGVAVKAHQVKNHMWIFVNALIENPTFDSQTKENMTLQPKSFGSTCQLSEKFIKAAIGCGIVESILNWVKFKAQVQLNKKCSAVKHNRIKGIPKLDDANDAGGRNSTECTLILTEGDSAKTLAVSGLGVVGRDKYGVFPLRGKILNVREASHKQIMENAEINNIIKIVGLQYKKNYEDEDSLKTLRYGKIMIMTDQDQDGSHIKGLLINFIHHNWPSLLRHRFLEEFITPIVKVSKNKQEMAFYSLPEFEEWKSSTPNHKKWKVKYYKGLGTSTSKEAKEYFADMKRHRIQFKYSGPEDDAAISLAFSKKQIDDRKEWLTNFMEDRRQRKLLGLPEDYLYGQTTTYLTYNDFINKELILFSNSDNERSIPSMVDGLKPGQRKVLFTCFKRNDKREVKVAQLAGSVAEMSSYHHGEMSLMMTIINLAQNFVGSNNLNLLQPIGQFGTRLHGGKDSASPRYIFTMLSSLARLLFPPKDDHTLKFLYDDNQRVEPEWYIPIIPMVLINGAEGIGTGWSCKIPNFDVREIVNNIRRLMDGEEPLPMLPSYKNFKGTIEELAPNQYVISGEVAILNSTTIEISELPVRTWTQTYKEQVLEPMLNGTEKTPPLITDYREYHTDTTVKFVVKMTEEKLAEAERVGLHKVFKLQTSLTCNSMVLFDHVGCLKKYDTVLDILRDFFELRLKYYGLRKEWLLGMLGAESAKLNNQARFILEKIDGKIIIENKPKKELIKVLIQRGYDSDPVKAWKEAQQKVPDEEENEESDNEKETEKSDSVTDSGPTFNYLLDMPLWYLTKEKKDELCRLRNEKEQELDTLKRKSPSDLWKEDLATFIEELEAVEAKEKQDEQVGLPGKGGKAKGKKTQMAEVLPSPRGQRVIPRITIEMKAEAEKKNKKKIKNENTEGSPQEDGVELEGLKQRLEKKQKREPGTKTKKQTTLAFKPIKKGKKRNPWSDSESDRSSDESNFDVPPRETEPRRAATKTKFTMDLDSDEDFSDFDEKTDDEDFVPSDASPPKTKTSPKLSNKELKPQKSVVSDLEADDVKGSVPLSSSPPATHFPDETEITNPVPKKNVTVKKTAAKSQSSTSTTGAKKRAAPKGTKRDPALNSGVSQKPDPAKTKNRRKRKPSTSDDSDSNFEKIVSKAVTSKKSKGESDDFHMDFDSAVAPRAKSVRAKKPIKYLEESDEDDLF
# Chain of DNA topoisomerase 2-beta (Homo sapiens) (Q02880 whole entry): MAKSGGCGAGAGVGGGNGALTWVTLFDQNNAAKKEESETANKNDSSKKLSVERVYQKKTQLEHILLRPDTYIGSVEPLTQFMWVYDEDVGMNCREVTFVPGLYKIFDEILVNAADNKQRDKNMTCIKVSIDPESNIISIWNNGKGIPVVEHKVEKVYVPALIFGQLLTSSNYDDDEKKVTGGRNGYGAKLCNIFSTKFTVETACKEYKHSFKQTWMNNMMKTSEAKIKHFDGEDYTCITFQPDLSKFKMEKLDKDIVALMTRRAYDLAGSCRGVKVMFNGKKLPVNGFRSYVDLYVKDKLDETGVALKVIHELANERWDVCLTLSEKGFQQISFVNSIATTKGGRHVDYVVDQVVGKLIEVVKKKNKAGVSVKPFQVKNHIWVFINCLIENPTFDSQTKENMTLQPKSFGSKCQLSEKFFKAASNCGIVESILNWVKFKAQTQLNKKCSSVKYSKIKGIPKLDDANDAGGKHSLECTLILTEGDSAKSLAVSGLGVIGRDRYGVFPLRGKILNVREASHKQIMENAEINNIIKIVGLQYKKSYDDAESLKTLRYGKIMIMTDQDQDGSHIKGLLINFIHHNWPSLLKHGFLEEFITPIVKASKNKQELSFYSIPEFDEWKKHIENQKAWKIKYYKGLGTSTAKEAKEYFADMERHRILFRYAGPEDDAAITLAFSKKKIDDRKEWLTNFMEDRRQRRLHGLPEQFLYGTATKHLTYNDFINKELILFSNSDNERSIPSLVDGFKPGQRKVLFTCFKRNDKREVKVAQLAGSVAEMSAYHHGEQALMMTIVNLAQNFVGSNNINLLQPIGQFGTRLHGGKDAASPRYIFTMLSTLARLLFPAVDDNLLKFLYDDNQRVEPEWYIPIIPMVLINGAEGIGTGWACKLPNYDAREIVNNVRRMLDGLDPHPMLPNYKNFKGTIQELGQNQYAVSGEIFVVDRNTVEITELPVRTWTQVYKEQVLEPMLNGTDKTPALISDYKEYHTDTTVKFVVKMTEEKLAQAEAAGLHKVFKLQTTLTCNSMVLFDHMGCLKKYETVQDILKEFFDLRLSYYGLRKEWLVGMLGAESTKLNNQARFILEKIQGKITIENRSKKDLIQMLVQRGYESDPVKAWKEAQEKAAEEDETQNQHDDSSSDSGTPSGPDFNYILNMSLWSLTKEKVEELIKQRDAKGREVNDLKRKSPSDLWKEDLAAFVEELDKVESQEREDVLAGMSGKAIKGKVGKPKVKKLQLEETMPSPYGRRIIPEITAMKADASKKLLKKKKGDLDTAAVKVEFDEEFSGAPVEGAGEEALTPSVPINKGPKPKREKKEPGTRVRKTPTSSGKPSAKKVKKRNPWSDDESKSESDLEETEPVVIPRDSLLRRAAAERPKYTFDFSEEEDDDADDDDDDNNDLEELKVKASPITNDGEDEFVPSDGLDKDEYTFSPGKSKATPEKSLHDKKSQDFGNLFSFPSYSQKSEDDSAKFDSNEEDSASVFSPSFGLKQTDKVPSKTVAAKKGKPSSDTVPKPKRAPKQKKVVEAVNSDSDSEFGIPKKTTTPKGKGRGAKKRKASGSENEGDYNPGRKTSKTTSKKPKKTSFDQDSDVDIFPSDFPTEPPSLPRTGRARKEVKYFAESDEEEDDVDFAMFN
structure (smiles),measurement,setting,value
C[C@@H]1CC[C@@H](c2ccoc2)N2[C@H]1CC[C@@]1(CS[C@@]3(CC[C@H]4[C@H](C)CC[C@@H](c5ccoc5)N4[C@@H]3O)C1)[C@H]2O,fold change (FC),[1],8
same,fold change (FC),[2],3
same,Activity,DNA,inactive
same,inhibition,[3],inactive
same,Activity,[4],Active
same,T1/2,[5],11 s
same,Activity,[6],inactive
same,Activity,[7],inactive
same,Activity,[8],inactive
same,inhibition,[9],100%
same,Activity,Homo sapiens [10],inactive
same,Activity,Homo sapiens [11],Active
same,T1/2,[12],30 s
COc1cc([C@@H]2c3cc4c(cc3[C@@H](O[C@@H]3O[C@@H]5CO[C@@H](C)O[C@H]5[C@H](O)[C@H]3O)[C@H]3COC(=O)[C@H]23)OCO4)cc(OC)c1O,Activity,Homo sapiens [13],Active
same,Activity,Homo sapiens [14],Active
